From PubChem BioAssay
CHO parental Ca: ATP-evoked calcium signal inhibitors, parental CHO, primary screen, counter-screen for OX1R antagonist project, cell-based, fluorescence, Fluo-8 calcium dye | parental CHO-K1, ATP-induced calcium, Fluo-8 fluorescence | inhibition, % at 5.6 µM | actives 0.63% (n = 330,000);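 active means inhibition above that plate's mean sample inhibition plus 3 SD, cut at about 26% in these data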
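material = parental CHO cells | also added = ATP as calcium-mobilizing challenge | dosing = single point at 5.6 µM | detection = intracellular calcium via Fluo-8 no-wash fluorescent dye | read-out = % inhibition | benchmarks = low control ATP plus DMSO, high control DMSO only | repeats = one well per compound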
OXTR ag: human OXTR agonists, primary screen, fluorescence, CHO-OTR cells, Fluo-8 calcium. Oxytocin receptor (Homo sapiens), P30559. Fluo-8 calcium fluorescence; normalized: DMSO 0%, oxytocin 100%. actives 0.32% (n = 320,000). AID 2435, 2010. activation, % at 3 µM;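 active means activation above the mean of all tested compounds plus 3 SD, cutoff set per screening run, cut at about 20% in these data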;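 further: peak over basal fluorescence ratio from a 100 s FLIPR kinetic read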
OX1R antag-1: OX1R (HCRTR1) antagonists, primary screen, fluorescence, CHO/OX1R cells, Fluo-8 calcium, orexin A. Orexin/Hypocretin receptor type 1 (Homo sapiens), O43613. Fluo-8 calcium fluorescence. inhibition, % at 5 µM. actives 0.43% (n = 330,000). AID 434989, 2010;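 active means inhibition above its plate's threshold, mean inhibition of all tested compounds on the plate plus 3 SD, cut at about 37% in these data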
Target sequence (O43613 whole entry, looked up): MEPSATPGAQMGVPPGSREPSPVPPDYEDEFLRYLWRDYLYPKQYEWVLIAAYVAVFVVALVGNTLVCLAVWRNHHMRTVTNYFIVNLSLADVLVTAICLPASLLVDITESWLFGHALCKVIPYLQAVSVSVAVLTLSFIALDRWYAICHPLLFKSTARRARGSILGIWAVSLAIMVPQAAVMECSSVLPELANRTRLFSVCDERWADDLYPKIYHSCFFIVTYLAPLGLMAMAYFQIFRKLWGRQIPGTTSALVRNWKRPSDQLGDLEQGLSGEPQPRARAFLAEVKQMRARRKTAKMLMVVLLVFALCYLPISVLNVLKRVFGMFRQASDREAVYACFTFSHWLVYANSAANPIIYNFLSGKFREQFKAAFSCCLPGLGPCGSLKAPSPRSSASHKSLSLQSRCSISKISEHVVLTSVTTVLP
V1R ag counter: agonists of human V1a receptor, primary screen, counter-screen for OXTR agonist project, fluorescence, CHO-V1R cells | Vasopressin V1a receptor (Homo sapiens), P37288 | Fluo-8 calcium fluorescence, agonist mode; 0% DMSO, 100% 3 nM vasopressin | activation, % at 3 µM | actives 0.25% (n = 320,000) | AID 2797, 2010;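 active means activation above the mean activation of all tested compounds plus 3 SD, per screening run, cut at about 20% in these data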;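 further: signal is peak over basal fluorescence ratio across a 100 second FLIPR read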
OXTR potentiator: human OXTR potentiators, primary screen, fluorescence, CHO-OTR cells, Fluo-8 calcium; AID 2445, 2010; activation, % at 3 µM; Fluo-8 calcium fluorescence, potentiator mode; 0% = oxytocin EC15, 100% = EC100; actives 0.061% (n = 320,000);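 active means activation above that plate's cutoff, the mean activation of tested compounds plus 3 SD, cut at about 6.6% in these data, passing the limit was not always enough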
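Material: human OTR in CHO cells. Compound: 3.0 µM, one dose. Timing: compound 6 min at room temperature before oxytocin, 100 s read. Evaluation: % activation of max/min ratio relative to oxytocin controls. Replication: single well per compound, singlicate. Signal: Fluo-8 calcium dye fluorescence.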
OX1R antag-2: antagonists of human orexin 1 receptor (OX1R); OX1R-expressing cells, FRET antagonist read-out; actives 1.8% (n = 330,000); inhibition, % at 6.6 µM; Orexin/Hypocretin receptor type 1 (Homo sapiens), O43613; in the data active means inhibition mostly above about 38%, no sharp cut-off; inactive means mostly below about 40%
Each line names hits and unclear results; the compound was inactive in the other large screens. In the library only some 2.7% were active in any assay of this set; here they are far more common.

Cc1ccc(C(=O)CCC(=O)Nc2cc(C)ccn2)cc1	none
CC(=O)Nc1ccc(/C=N/N2CCCCC2)cc1	none
O=C(NN(CC(O)COc1ccccc1)CC(O)COc1ccccc1)c1ccccc1 (stereo unspecified)	none
Nc1cc(C(=O)O)c(Oc2ccc(Cl)cc2Cl)cc1C(=O)O	OX1R antag-2 61
O=C(CN1C(=O)c2ccc([N+](=O)[O-])cc2C1=O)NC1CCCCCC1	OX1R antag-2 65.3
CCCCCCC[C@@H](C/C=C/CCC(=O)N(C)C/C(=C/Cl)C/C(=C\C(=O)N1C[C@H](O)CC1=O)OC)OC	CHO parental Ca 41.2
Cc1cc(S(=O)(=O)NCc2ccncc2)c(C)cc1Br	CHO parental Ca 46.1
Cc1cc(-c2ccc(C)c(S(=O)(=O)NCc3ccc(Br)cc3)c2)on1	none
COc1ccc(NC(=O)C2CCN(S(=O)(=O)c3ccc(N4CCCC4=O)cc3)CC2)c(OC)c1	none
COc1ccc(OC)c(NS(=O)(=O)c2ccc(Cl)s2)c1	none
CCc1nc2n(n1)C(O)c1cc([N+](=O)[O-])ccc1S2 (stereo unspecified)	OX1R antag-2 46.1
O=C(Nc1ccccc1)c1ccccc1NS(=O)(=O)c1ccc(Cl)s1	CHO parental Ca 28.2, OX1R antag-2 64.9
CC1CCC(NC(=O)c2ccc3c(c2)S(=O)(=O)c2ccccc2C3=O)CC1 (stereo unspecified)	none
Cc1cccc(N(C)C(=O)CCS(=O)(=O)c2cccc3nonc23)c1	OX1R antag-2 51.9
COc1ncnc(-c2ccccc2)c1-c1ccccc1	none
COc1cccc(OCC(=O)Nc2ccccc2NC(C)=O)c1	none
CCN(CC(=O)NCc1cccs1)C(=O)c1ccc([N+](=O)[O-])o1	OX1R antag-2 63.7
O=C1CCCc2c1nc(-c1ccc([N+](=O)[O-])cc1)n2O	OX1R antag-2 48
CC(=O)c1sc(NC(=O)c2cc(-c3ccccc3)nn2-c2ccccc2)nc1C	OX1R antag-2 66
CCOC(=O)c1cc2cc3ccccc3cc2[nH]1	OX1R antag-2 38
CCN(CC(=O)Nc1ccccc1SC)Cc1nc2ccccc2c(=O)[nH]1	none
CCc1ccc([C@@H]2CC=C(C(=O)O)[C@H](c3ccc(C(C)(C)C)cc3)N2S(=O)(=O)c2ccc(C)cc2)cc1	CHO parental Ca 69.7
COc1ccc(C(C(=O)NCc2ccc(F)cc2)N(C(=O)c2csnn2)C2CC2)cc1 (stereo unspecified)	none
Cc1cc(C)c(S(=O)(=O)/N=C2/C=C(Sc3ncn[nH]3)C(=O)c3ccccc32)cc1C	OX1R antag-2 63
COc1ccc(CCNc2ncnc3c2oc2ccccc23)cc1OC	CHO parental Ca 79, OX1R antag-1 60, OX1R antag-2 78
COC(=O)N1C(=O)[C@@](c2ccccc2)(C2CCCCC2)N1C(=O)OC	none
CCN(C(=O)COC(=O)c1cc(Cl)ccc1OC)c1c(N)n(Cc2ccccc2)c(=O)[nH]c1=O	none
CN1CCN(S(=O)(=O)c2ccc(Sc3nc4ccccc4[nH]3)c3nsnc23)CC1	OX1R antag-2 162.5
NS(=O)(=O)c1ccc(NC2=CC(=O)C(=O)c3ccccc32)cc1	OX1R antag-2 60
COc1ccccc1CNS(=O)(=O)c1cccc2nsnc12	none
O=C(NC1CCCC(C(F)(F)F)C1)c1ccc([N+](=O)[O-])o1 (stereo unspecified)	none
CCn1c(SCc2nc3scc(-c4ccccc4)c3c(=O)[nH]2)nnc1-c1cccs1	OX1R antag-2 56
CCOC(=O)COc1cccc(C2NC(=O)c3ccccc3O2)c1 (stereo unspecified)	none
O=C(CSc1ccc2ccccc2n1)N1CCC(c2noc3ccc(F)cc23)CC1	OX1R antag-2 55
Cc1cc(C)cc(NC(=O)Nc2ccc3c(c2)N(C)C(=O)CS3)c1	CHO parental Ca 34
CCOC(=O)c1ccc(NC(=O)c2c(N)n(C)c(=O)n(C)c2=O)cc1	none
Cn1cc([N+](=O)[O-])c(C(=O)N/N=C/c2ccncc2)n1	OX1R antag-2 75.4
CC(c1ccccc1)N1C(=O)c2ccc(C(=O)Nc3ccccc3C(=O)O)cc2C1=O (stereo unspecified)	OX1R antag-2 69.8
CCOc1ccc(C2(C)NC(=O)N(CCN(C)C)C2=O)cc1 (stereo unspecified)	none
CCCc1ccc(-c2cc(NC(=O)CSc3nnc(N)s3)n(-c3ccccc3)n2)cc1	none
Cc1cccc(NS(=O)(=O)c2c(C(=O)N3CCOCC3)c(C)n(C)c2C)c1C	none
Cc1cc(C(=O)NNC(=O)c2cccc([N+](=O)[O-])c2)n[nH]1	OX1R antag-2 28
O=C1c2cccc3cccc(c23)C(=O)N1c1ccc2ncccc2c1	none
O=C(CCNC(=O)C1CCN(S(=O)(=O)c2ccc(F)cc2)CC1)NCCc1ccc(Cl)cc1	none
O=C(Cn1nnc(-c2ccccc2NC(=O)c2ccccc2F)n1)NC1CCCC1	CHO parental Ca 32, OXTR ag 47, V1R ag counter 49
COc1ccc(OC)c(NC(=O)CS(=O)(=O)Cc2nc(-c3ccccc3C)oc2C)c1	OX1R antag-2 72.2
COc1cc(C(=O)Nc2ccc3c(c2)C(=O)c2ccccc2C3=O)cc(OC)c1OC	none
Nc1nc(-c2ccccn2)nc(N)c1Cc1ccccc1F	none
CSc1ccc(/C=N/N(C)S(=O)(=O)c2ccc(C)cc2)cc1	CHO parental Ca 63
COc1ccc([N+](=O)[O-])cc1NC(=O)CSc1ccc2ccccc2c1	OX1R antag-2 61.1
O=C(Nc1ccc2cn[nH]c2c1)c1c(Cl)cccc1Cl	none
CCOC(=O)C1CCN(c2ccc([N+](=O)[O-])cc2S(=O)(=O)N2CCOCC2)CC1	none
COc1ccc(CC2=C(O)c3ccccc3C(=O)C2=O)cc1	none
CCCCCCCCCCCCCCCC[n+]1cccc(C(=O)N(CC)CC)c1	CHO parental Ca 57.2, OXTR ag 37.4, V1R ag counter 23.5
Cc1cc(/C=C2\SC(=S)N(C)C2=O)c(C)n1-c1ccccc1O	CHO parental Ca 36, OX1R antag-1 52
